pIC50: −log10 of the molar value.
Legend:
Acetylcholinesterase = Acetylcholinesterase (Homo sapiens, UniProt P22303); assay: Inhibition of acetylcholine esterase
Outline: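 Acetylcholinesterase activity measured with acetylthiocholine substrate. Inhibitor at six concentrations in 5-fold steps from a maximum of 100 µM, duplicate measurements averaged. IC50 from variable-slope sigmoidal dose-response fit.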

Cholinesterase = Cholinesterase (Homo sapiens, UniProt P06276); assay: Inhibition of butyrylcholine esterase
Chain of Cholinesterase (P06276 whole entry): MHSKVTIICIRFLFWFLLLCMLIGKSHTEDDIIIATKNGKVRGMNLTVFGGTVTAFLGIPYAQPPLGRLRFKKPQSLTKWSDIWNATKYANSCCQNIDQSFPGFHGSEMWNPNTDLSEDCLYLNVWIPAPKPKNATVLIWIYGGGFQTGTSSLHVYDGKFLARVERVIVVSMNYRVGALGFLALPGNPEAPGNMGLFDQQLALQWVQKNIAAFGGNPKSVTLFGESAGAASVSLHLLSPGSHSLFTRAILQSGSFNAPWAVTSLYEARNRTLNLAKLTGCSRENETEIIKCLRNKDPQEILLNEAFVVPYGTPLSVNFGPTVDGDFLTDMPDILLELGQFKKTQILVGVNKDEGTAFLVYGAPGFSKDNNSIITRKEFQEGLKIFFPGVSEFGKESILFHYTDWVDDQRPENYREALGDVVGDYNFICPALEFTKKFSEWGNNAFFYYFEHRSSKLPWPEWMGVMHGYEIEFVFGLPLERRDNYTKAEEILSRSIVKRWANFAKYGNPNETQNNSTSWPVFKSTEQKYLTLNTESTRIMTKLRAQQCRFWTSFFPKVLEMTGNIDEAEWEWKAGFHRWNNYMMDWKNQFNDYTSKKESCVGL

[1] = Clearance in Sprague-Dawley rat at 1.1 mg/kg, iv and 2.2 mg/kg, po; format: ADME, organism-based; conditions: in vivo
Outline: (§1)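 Rat PK study, one rat per time point. Dosed i.v. and p.o. by gavage in 10% hydroxypropyl cyclodextrin in phosphate buffer pH 7.0; one compound was given in 20% Tween 80 plus 5% glucose in phosphate buffer pH 7.0. Plasma was diluted 1:1 with 10% methanol and centrifuged, then quantified by turbulent-flow chromatography–MS/MS against plasma calibration curves spanning 10-3000 ng/mL.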

[2] = Oral bioavailability in Sprague-Dawley rat at 2.2 mg/kg, po; format: ADME, organism-based; conditions: in vivo; outline: as §1
Hormone-sensitive lipase = molecular target: T1, Hormone-sensitive lipase (Homo sapiens, UniProt Q05469); assay: Inhibition of recombinant human hormone-sensitive lipase
T1 sequence (Q05469 whole entry): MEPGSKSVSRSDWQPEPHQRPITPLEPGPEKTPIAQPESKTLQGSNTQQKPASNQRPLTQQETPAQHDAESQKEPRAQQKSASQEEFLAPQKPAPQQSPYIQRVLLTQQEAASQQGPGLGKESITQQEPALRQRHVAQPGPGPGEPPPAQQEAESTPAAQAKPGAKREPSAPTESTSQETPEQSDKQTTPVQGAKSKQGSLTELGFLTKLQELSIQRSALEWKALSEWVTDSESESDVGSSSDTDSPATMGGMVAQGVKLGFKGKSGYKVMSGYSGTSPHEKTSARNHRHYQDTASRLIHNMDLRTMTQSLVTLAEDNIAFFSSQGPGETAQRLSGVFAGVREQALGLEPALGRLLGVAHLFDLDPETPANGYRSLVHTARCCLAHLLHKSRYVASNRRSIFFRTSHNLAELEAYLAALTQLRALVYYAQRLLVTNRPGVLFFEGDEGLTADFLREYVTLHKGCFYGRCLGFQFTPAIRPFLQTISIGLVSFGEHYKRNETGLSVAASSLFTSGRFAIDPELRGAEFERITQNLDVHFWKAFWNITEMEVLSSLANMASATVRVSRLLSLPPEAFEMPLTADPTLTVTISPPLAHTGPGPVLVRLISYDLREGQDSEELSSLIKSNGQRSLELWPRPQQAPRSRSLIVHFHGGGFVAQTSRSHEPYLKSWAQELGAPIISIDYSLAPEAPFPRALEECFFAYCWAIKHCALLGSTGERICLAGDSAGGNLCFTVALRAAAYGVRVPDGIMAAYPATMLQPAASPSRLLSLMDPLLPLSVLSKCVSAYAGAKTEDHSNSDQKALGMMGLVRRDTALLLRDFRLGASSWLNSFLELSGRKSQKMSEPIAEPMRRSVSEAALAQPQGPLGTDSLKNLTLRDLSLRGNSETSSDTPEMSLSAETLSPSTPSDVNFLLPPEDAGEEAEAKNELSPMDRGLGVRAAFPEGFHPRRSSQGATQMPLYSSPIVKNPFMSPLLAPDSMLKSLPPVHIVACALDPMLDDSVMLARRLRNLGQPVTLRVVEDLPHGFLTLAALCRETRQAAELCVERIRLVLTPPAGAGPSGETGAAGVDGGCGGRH

[3] = Oral bioavailability in Sprague-Dawley rat at 1 mg/kg, po; format: ADME, organism-based; conditions: in vivo
Outline: (§2)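 Male Sprague-Dawley rats, 12 weeks old, dosed by oral gavage and i.v. in 10% hydroxypropyl cyclodextrin in phosphate buffer pH 7.0, with one rat per time point. Plasma was diluted 1:1 in 10% methanol, centrifuged and quantified by turbulent-flow chromatography–tandem MS against plasma calibration curves (10-3000 ng/mL).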

[4] = Cmax in Sprague-Dawley rat at 0.5 mg/kg, iv and 1 mg/kg, po; format: ADME, organism-based; conditions: in vivo; outline: as §2

Chain of Acetylcholinesterase (P22303 whole entry): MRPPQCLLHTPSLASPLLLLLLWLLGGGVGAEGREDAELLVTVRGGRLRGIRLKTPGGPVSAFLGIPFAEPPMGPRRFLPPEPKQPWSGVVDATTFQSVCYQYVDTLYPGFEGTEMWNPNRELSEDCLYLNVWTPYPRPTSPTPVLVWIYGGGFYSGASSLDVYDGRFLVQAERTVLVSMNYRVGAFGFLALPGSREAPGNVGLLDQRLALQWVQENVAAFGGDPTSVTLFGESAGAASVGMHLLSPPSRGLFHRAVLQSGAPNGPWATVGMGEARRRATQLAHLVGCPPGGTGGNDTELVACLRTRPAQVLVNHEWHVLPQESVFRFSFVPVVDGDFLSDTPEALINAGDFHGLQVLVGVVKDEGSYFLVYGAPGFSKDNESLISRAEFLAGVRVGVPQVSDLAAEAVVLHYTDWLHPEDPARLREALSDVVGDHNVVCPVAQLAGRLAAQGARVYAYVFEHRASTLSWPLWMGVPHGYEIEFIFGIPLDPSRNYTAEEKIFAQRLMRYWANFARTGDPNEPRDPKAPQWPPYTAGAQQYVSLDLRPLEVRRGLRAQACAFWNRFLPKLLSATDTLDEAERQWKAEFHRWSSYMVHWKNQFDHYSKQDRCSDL

SMILES: CN(C(=O)Oc1ccc(Oc2ccc(C(F)(F)F)cn2)cc1)c1ccccc1
- pIC50 (Acetylcholinesterase): < 4.30
- pIC50 (Cholinesterase): < 4.30
- clearance [1]: 61 mL/min/kg
- bioavailability [2]: 16%

SMILES: Cc1cccc(N(C)C(=O)Oc2ccc(Oc3ccc(C(F)(F)F)cn3)cc2)c1
- pIC50 (Acetylcholinesterase): < 4.30
- pIC50 (Cholinesterase): < 4.30

SMILES: COc1ccc(N(C)C(=O)Oc2ccc(Oc3ccc(C(F)(F)F)cn3)cc2)cc1
- pIC50 (Acetylcholinesterase): < 4.30
- pIC50 (Cholinesterase): < 4.30

SMILES: O=C(c1ccccc1)C1CCN(C(=O)Oc2ccc(Oc3ccc(C(F)(F)F)cn3)cc2)CC1
- pIC50 (Cholinesterase): < 4.30

SMILES: O=C(Oc1ccc(Oc2ncc(Cl)cc2Cl)cc1)N1CCOCC1
- pIC50 (Acetylcholinesterase): < 4.30
- pIC50 (Cholinesterase): < 4.30

SMILES: O=C(Oc1ccc(Oc2ccc(C(F)(F)F)cn2)cc1)N1Cc2ccccc2C1
- pIC50 (Acetylcholinesterase): < 4.30
- pIC50 (Cholinesterase): < 4.30

SMILES: CN(C(=O)Oc1ccc(Oc2ncc(Cl)cc2Cl)cc1)c1ccccc1
- pIC50 (Acetylcholinesterase): < 4.30
- pIC50 (Cholinesterase): < 4.30

SMILES: O=C(Oc1ccc(Oc2ccc(C(F)(F)F)cn2)cc1)N1CCc2ccccc2C1
- pIC50 (Acetylcholinesterase): < 4.30
- pIC50 (Cholinesterase): < 4.30

SMILES: CN(C(=O)Oc1ccc(Oc2ccccc2)cc1)c1ccccc1
- pIC50 (Hormone-sensitive lipase): < 5.30
- pIC50 (Acetylcholinesterase): < 4.30
- pIC50 (Cholinesterase): < 4.30

SMILES: CN(C(=O)Oc1ccc(Nc2ccc(C(F)(F)F)cn2)cc1)c1ccccc1
- pIC50 (Acetylcholinesterase): < 4.30
- pIC50 (Cholinesterase): < 4.30

SMILES: CN(C(=O)Oc1ccc(Oc2c(Cl)cncc2Cl)cc1)c1ccccc1
- pIC50 (Acetylcholinesterase): < 4.30
- pIC50 (Cholinesterase): < 4.30

SMILES: CN(C)C(=O)Oc1ccc(Oc2ncc(Cl)cc2Cl)cc1
- pIC50 (Hormone-sensitive lipase): < 4.30
- pIC50 (Acetylcholinesterase): < 4.30
- pIC50 (Cholinesterase): < 4.30

SMILES: O=C(Oc1ccc(Oc2ccc(C(F)(F)F)cn2)cc1)N1CCc2ccccc21
- pIC50 (Hormone-sensitive lipase): < 5.52
- pIC50 (Acetylcholinesterase): < 4.30
- pIC50 (Cholinesterase): < 4.30

SMILES: O=C(Oc1ccc(Oc2ncc(Cl)cc2Cl)cc1)N1CCCC1
- pIC50 (Acetylcholinesterase): < 4.30
- pIC50 (Cholinesterase): < 4.30

SMILES: COc1ccccc1N(C)C(=O)Oc1ccc(Oc2ccc(C(F)(F)F)cn2)cc1
- pIC50 (Acetylcholinesterase): < 4.30
- pIC50 (Cholinesterase): < 4.30

SMILES: Cc1ccc(N(C)C(=O)Oc2ccc(Oc3ccc(C(F)(F)F)cn3)cc2)cc1
- pIC50 (Acetylcholinesterase): < 4.30
- pIC50 (Cholinesterase): < 4.30

SMILES: CCN(C(=O)Oc1ccc(Oc2ccc(C(F)(F)F)cn2)cc1)c1ccccc1
- pIC50 (Hormone-sensitive lipase): < 5.30

SMILES: CN(Cc1ccccc1)C(=O)Oc1ccc(Oc2ccc(C(F)(F)F)cn2)cc1
- pIC50 (Acetylcholinesterase): < 4.30
- pIC50 (Cholinesterase): < 4.30

SMILES: CC1CCCN(C(=O)Oc2ccc(Oc3ccc(C(F)(F)F)cn3)cc2)C1 (stereo not drawn)
- pIC50 (Acetylcholinesterase): < 4.30
- pIC50 (Cholinesterase): < 4.30

SMILES: O=C(Oc1ccc(Oc2ccc(C(F)(F)F)cn2)cc1)N1CCCc2ccc(C(F)(F)F)cc21
- pIC50 (Hormone-sensitive lipase): < 5.30
- pIC50 (Acetylcholinesterase): < 4.30
- pIC50 (Cholinesterase): < 4.30

SMILES: CN(C(=O)Oc1ccc(Oc2ccc(C(F)(F)F)cn2)cc1)c1ccc(Cl)cc1
- pIC50 (Acetylcholinesterase): < 4.30
- pIC50 (Cholinesterase): < 4.30

SMILES: O=C(Oc1ccc(Oc2ccc(C(F)(F)F)cn2)cc1)N1CCOCC1
- pIC50 (Acetylcholinesterase): < 4.30
- pIC50 (Cholinesterase): < 4.30
- bioavailability [3]: 12%
- Cmax [4]: 21 ng/mL

SMILES: O=C(Oc1ccc(Oc2ccc(C(F)(F)F)cn2)cc1)N1CCC(Cc2ccccc2)CC1
- pIC50 (Cholinesterase): < 4.30

SMILES: CN(C(=O)Oc1ccc(Oc2ncc(C(F)(F)F)cc2Cl)cc1)c1ccccc1
- pIC50 (Acetylcholinesterase): < 4.30
- pIC50 (Cholinesterase): < 4.30

SMILES: CC1CN(C(=O)Oc2ccc(Oc3ccc(C(F)(F)F)cn3)cc2)CC(C)O1 (stereo not drawn)
- pIC50 (Acetylcholinesterase): < 4.30
- pIC50 (Cholinesterase): < 4.30

SMILES: CC1CCCCN1C(=O)Oc1ccc(Oc2ccc(C(F)(F)F)cn2)cc1 (stereo not drawn)
- pIC50 (Hormone-sensitive lipase): < 5.30
- pIC50 (Acetylcholinesterase): < 4.30
- pIC50 (Cholinesterase): < 4.30

SMILES: CN(C(=O)Oc1ccc(Oc2ccc(C(F)(F)F)cn2)cc1)c1cccc(Cl)c1
- pIC50 (Acetylcholinesterase): < 4.30
- pIC50 (Cholinesterase): < 4.30

SMILES: CC(C)N(C)C(=O)Oc1ccc(Oc2ccc(C(F)(F)F)cn2)cc1
- pIC50 (Hormone-sensitive lipase): < 5.30
- pIC50 (Acetylcholinesterase): < 4.30
- pIC50 (Cholinesterase): < 4.30

SMILES: Cc1ccccc1N(C)C(=O)Oc1ccc(Oc2ccc(C(F)(F)F)cn2)cc1
- pIC50 (Acetylcholinesterase): < 4.30
- pIC50 (Cholinesterase): < 4.30

SMILES: CN(C(=O)Oc1ccc(Oc2ccc(Cl)cn2)cc1)c1ccccc1
- pIC50 (Acetylcholinesterase): < 4.30
- pIC50 (Cholinesterase): < 4.30

SMILES: O=C(Oc1ccc(Oc2ccc(C(F)(F)F)cn2)cc1)N1CCCCC1
- pIC50 (Acetylcholinesterase): < 4.30
- pIC50 (Cholinesterase): 5.09

SMILES: CC1CCN(C(=O)Oc2ccc(Oc3ccc(C(F)(F)F)cn3)cc2)CC1
- pIC50 (Acetylcholinesterase): < 4.30
- pIC50 (Cholinesterase): < 4.30

SMILES: CN(C(=O)Oc1ccc(Oc2ccc(C(F)(F)F)cn2)cc1)C1CCCCC1
- pIC50 (Hormone-sensitive lipase): < 5.30
- pIC50 (Acetylcholinesterase): < 4.30
- pIC50 (Cholinesterase): < 4.30

SMILES: CN(C(=O)Oc1ccc(Oc2ccc(C(F)(F)F)cn2)cc1)C(C)(C)C
- pIC50 (Hormone-sensitive lipase): < 5.30
- pIC50 (Acetylcholinesterase): < 4.30
- pIC50 (Cholinesterase): < 4.30

SMILES: O=C(Oc1ccc(Oc2ccc(C(F)(F)F)cn2)cc1)N1CCCC1
- pIC50 (Acetylcholinesterase): < 4.30
- pIC50 (Cholinesterase): < 4.30

SMILES: CCCCNC(=O)Oc1ccc(Oc2ncc(Cl)cc2Cl)cc1
- pIC50 (Acetylcholinesterase): < 4.30
- pIC50 (Cholinesterase): 4.72

SMILES: CN(C(=O)Oc1ccc(Oc2ccc(C(F)(F)F)cn2)cc1)c1ccccc1Cl
- pIC50 (Acetylcholinesterase): < 4.30
- pIC50 (Cholinesterase): < 4.30

Source: ChEMBL document CHEMBL1137574, “Synthesis and structure-activity relationship for a novel class of potent and selective carbamate-based inhibitors of hormone selective lipase with acute in vivo antilipolytic effects” (J Med Chem, 2007)
